Laboratory results reported in ChEMBL document CHEMBL5543163, “Druglike, 18F-labeled PET Tracers Targeting Fibroblast Activation Protein” (J Med Chem, 2024).

Tests used:
[1] = Octanol/water partition coefficient, logD of compound at 74 kBq incubated for 2 mins by gamma counter method; type: physicochemical
Summary of the method: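 Octanol and PBS phases were mixed and vortexed for 2 min, then centrifuged at 3,000 rpm for 10 min. Aliquots of 0.5 mL from each phase were γ-counted and corrected for mass and density. LogD was taken as log10 of the octanol/PBS radioactivity ratio.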

[2] = Stability in PBS assessed as compound remaining at 185 kBq measured upto 60 mins by radio-HPLC analysis; type: physicochemical; conditions: read-out: Stability
Summary of the method: (§1)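 Radiotracer was incubated at 37 °C for up to 60 min in PBS (0.01 M, pH 7.4) or in mouse plasma. Samples were deproteinized with an equal volume of cold ACN and centrifuged. The supernatant was analyzed by radio-HPLC with 30 s fractions γ-counted to give the intact fraction. Triplicates.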

[3] = Stability in CD1 mouse plasma assessed as compound remaining at 185 kBq measured upto 60 mins by radio-HPLC analysis; type: ADME, cell-free; conditions: read-out: Stability; summary of the method: as §1
[4] = Stability in PBS assessed as drug degradation at 185 kBq measured upto 60 mins by radio-HPLC analysis; type: physicochemical; conditions: buffer, 1 h; summary of the method: as §1
[5] = Stability in CD1 mouse plasma assessed as drug degradation at 185 kBq measured upto 60 mins by radio-HPLC analysis; type: ADME, cell-free; conditions: 1 h; summary of the method: as §1
[6] = Stability in female nude mouse harboring null mutation of CD1 antigen complex assessed as drug degradation at 5.1 to 7.4 MBq, iv measured at 60 mins by radio-HPLC analysis; type: ADME, organism-based; conditions: 1 h, dose 5.1-7.4 MBq
Summary of the method: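 Female CD1 nude mice received 5.1–7.4 MBq i.v. EDTA blood collected at 15, 30 and 60 min p.i. (n=3 per time point) was centrifuged to plasma, deproteinized with cold ACN and centrifuged. The supernatant was analyzed by radio-HPLC with 30 s fractions γ-counted to give the percent intact tracer.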

[7] = Drug uptake in blood of female nude mouse harboring null mutation of CD1 antigen complex at 5.1 to 7.4 MBq, iv measured after 15 to 60 mins by gamma counter analysis; type: ADME, organism-based; conditions: in vivo, dose lower 5.1 MBq, time lower 15 min, dose upper 7.4 MBq, time upper 60 min
Summary of the method: (§2)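 Female CD1 nude mice, 6–8 weeks old (20–25 g), received the radiotracer through the lateral tail vein. At 15, 30 and 60 min p.i. (n = 3 per time point) blood was drawn by cardiac puncture and the animals were euthanized. Organs were excised, weighed and γ-counted. Uptake is expressed as %ID/g.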

[8] = Drug uptake in liver of female nude mouse harboring null mutation of CD1 antigen complex at 5.1 to 7.4 MBq, iv measured after 15 to 60 mins by gamma counter analysis; type: ADME, organism-based; conditions: in vivo, dose lower 5.1 MBq, time lower 15 min, dose upper 7.4 MBq, time upper 60 min; summary of the method: as §2
[9] = Drug uptake in intestine of female nude mouse harboring null mutation of CD1 antigen complex at 5.1 to 7.4 MBq, iv measured after 15 to 60 mins by gamma counter analysis; type: ADME, organism-based; conditions: in vivo, dose lower 5.1 MBq, time lower 15 min, dose upper 7.4 MBq, time upper 60 min; summary of the method: as §2
[10] = Drug uptake in kidney of female nude mouse harboring null mutation of CD1 antigen complex assessed as increase in renal excretion at 5.1 to 7.4 MBq, iv measured after 15 to 60 mins by gamma counter analysis; type: ADME, organism-based; conditions: in vivo, dose lower 5.1 MBq, time lower 15 min, dose upper 7.4 MBq, time upper 60 min; summary of the method: as §2
[11] = Drug uptake in urinary bladder of female nude mouse harboring null mutation of CD1 antigen complex assessed as increase in renal excretion at 5.1 to 7.4 MBq, iv measured after 15 to 60 mins by gamma counter analysis; type: ADME, organism-based; conditions: in vivo, dose lower 5.1 MBq, time lower 15 min, dose upper 7.4 MBq, time upper 60 min; summary of the method: as §2
[12] = Drug uptake in tumor of female nude mouse harboring null mutation of CD1 antigen complex xenografted with human U-87 MG cells at 5 to 7.4 MBq, iv measured at 60 mins by PET/CT analysis; type: ADME, organism-based, Neoplasm; conditions: in vivo, 1 h, dose 5-7.4 MBq
Summary of the method: (§3)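 U-87MG xenografts (5×10^6 cells, subcutaneous flank) were grown in female CD1 nude mice to about 200 mm3. Dynamic whole-body PET over 60 min p.i. was followed by CT. Images were reconstructed with OSEM 3D and expressed as %ID/mL to give time-activity curves. For blocking, the FAP inhibitor (5 mg/kg) was given via the tail vein 30 min before the tracer; n=4.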

[13] = Drug uptake in tumor of female nude mouse harboring null mutation of CD1 antigen complex xenografted with human U-87 MG cells at 5 to 7.4 MBq, iv pretreated with (S)-N-(2-(2-cyano-4,4-difluoropyrrolidin-1-yl)-2-oxoethyl)quinoline-4-carboxamide for 30 mins followed by radioligand addition and measured measured after 60 mins by PET/CT analysis; type: ADME, organism-based, Neoplasm; conditions: in vivo, 1 h, dose 5-7.4 MBq; summary of the method: as §3
[14] = Drug uptake in skull of female nude mouse harboring null mutation of CD1 antigen complex xenografted with human U-87 MG cells at 5 to 7.4 MBq, iv measured after 60 mins by gamma counter analysis; type: ADME, organism-based; conditions: in vivo, 1 h, dose 5-7.4 MBq
[15] = Ratio of drug level in tumor to muscle of female nude mouse harboring null mutation of CD1 antigen complex xenografted with human U-87 MG cells at 5 to 7.4 MBq, iv measured at 60 mins postinjection by gamma counter analysis; type: ADME, organism-based; conditions: in vivo, 1 h, dose 5-7.4 MBq
Summary of the method: (§4)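 Subcutaneous U-87MG xenografts (5×10^6 cells in DPBS, hind flank) were grown in female CD1 nude mice to about 200 mm3. After tail-vein radiotracer injection and a 60 min dynamic PET scan, tissues were harvested at 60 min p.i. and γ-counted (%ID/g). Tumor-to-tissue ratios are means ± SD of individual ratios, n=4 per tracer.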

[16] = Ratio of drug level in tumor to blood of female nude mouse harboring null mutation of CD1 antigen complex xenografted with human U-87 MG cells at 5 to 7.4 MBq, iv measured at 60 mins postinjection by gamma counter analysis; type: ADME, organism-based; conditions: tumour, 1 h, dose 5-7.4 MBq; summary of the method: as §4
[17] = Ratio of drug level in tumor to small intestine of female nude mouse harboring null mutation of CD1 antigen complex xenografted with human U-87 MG cells at 5 to 7.4 MBq, iv measured at 60 mins postinjection by gamma counter analysis; type: ADME, organism-based; conditions: in vivo, 1 h, dose 5-7.4 MBq; summary of the method: as §4
[18] = Ratio of drug level in tumor to liver of female nude mouse harboring null mutation of CD1 antigen complex xenografted with human U-87 MG cells at 5 to 7.4 MBq, iv measured at 60 mins postinjection by gamma counter analysis; type: ADME, organism-based; conditions: in vivo, 1 h, dose 5-7.4 MBq; summary of the method: as §4
[19] = Drug uptake in tumor of female nude mouse harboring null mutation of CD1 antigen complex xenografted with human U-87 MG cells with increased FAP positive tumor area at 5 to 7.4 MBq, iv measured after 60 mins by immunohistochemistry analysis; type: ADME, organism-based, Neoplasm; conditions: in vivo, 1 h, dose 5-7.4 MBq
[20] = Drug uptake in tumor of female nude mouse harboring null mutation of CD1 antigen complex xenografted with human HT-29 cells with decreased FAP positive tumor area at 5 to 7.4 MBq, iv measured after 60 mins by immunohistochemistry analysis; type: ADME, organism-based, Neoplasm; conditions: in vivo, 1 h, dose 5-7.4 MBq
[21] = Drug uptake in bone structures of female nude mouse harboring null mutation of CD1 antigen complex xenografted with human U-87 MG cells at 5 to 7.4 MBq, iv measured after 60 mins by gamma counter analysis; type: ADME, organism-based, Bone element; conditions: in vivo, 1 h, dose 5-7.4 MBq
[22] = target: T1, Prolyl endopeptidase FAP (Homo sapiens, UniProt Q12884); assay: Inhibition of FAP (unknown origin) using Z-Gly-Pro-7-amino-4-methylcoumarine as fluorogenic substrate preincubated for 15 mins followed by substrate addition and measured after 15 mins
T1 sequence (Q12884 whole entry): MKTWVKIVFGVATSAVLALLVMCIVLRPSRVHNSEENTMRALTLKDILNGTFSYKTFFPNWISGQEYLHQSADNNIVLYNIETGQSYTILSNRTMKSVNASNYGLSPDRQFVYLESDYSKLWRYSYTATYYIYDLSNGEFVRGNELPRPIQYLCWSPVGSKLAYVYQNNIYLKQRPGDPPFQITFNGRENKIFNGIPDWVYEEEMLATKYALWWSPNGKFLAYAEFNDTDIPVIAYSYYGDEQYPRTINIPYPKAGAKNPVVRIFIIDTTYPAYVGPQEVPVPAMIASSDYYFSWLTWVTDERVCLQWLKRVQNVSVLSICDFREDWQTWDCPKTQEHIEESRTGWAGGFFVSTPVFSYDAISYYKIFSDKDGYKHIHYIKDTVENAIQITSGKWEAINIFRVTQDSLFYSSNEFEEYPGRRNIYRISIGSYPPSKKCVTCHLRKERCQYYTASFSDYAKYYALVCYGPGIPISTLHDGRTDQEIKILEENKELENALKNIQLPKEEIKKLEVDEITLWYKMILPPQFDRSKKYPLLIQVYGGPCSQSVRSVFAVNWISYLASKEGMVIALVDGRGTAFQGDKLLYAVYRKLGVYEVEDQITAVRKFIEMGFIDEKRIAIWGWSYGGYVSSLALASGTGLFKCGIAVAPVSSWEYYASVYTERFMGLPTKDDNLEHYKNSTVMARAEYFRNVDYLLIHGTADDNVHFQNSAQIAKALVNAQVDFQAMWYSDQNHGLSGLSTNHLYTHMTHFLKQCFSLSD

[23] = target: Dipeptidyl peptidase 4 (Homo sapiens, UniProt P27487); assay: Inhibition of DPP4 (unknown origin) using Ala-Pro-paranitroanilide as chromogenic substrate preincubated for 15 mins followed by substrate addition and measured after 15 mins
[24] = target: Dipeptidyl peptidase 8 (Homo sapiens, UniProt Q6V1X1); assay: Inhibition of DPP8 (unknown origin) using Ala-Pro-paranitroanilide as chromogenic substrate preincubated for 15 mins followed by substrate addition and measured after 15 mins
[25] = target: Dipeptidyl peptidase 9 (Homo sapiens, UniProt Q86TI2); assay: Inhibition of DPP9 (unknown origin) using Ala-Pro-paranitroanilide as chromogenic substrate preincubated for 15 mins followed by substrate addition and measured after 15 mins
[26] = target: Dipeptidyl peptidase 2 (Homo sapiens, UniProt Q9UHL4); assay: Inhibition of DPP2 (unknown origin) using Lys-Ala-pNA as substrate preincubated for 15 mins followed by substrate addition and measured after 15 mins
[27] = target: T2, Prolyl endopeptidase (Homo sapiens, UniProt P48147); assay: Inhibition of PREP (unknown origin) using N-succinyl-Gly-Pro-AMC as substrate preincubated for 15 mins followed by substrate addition and measured after 15 mins
T2 sequence (P48147 whole entry): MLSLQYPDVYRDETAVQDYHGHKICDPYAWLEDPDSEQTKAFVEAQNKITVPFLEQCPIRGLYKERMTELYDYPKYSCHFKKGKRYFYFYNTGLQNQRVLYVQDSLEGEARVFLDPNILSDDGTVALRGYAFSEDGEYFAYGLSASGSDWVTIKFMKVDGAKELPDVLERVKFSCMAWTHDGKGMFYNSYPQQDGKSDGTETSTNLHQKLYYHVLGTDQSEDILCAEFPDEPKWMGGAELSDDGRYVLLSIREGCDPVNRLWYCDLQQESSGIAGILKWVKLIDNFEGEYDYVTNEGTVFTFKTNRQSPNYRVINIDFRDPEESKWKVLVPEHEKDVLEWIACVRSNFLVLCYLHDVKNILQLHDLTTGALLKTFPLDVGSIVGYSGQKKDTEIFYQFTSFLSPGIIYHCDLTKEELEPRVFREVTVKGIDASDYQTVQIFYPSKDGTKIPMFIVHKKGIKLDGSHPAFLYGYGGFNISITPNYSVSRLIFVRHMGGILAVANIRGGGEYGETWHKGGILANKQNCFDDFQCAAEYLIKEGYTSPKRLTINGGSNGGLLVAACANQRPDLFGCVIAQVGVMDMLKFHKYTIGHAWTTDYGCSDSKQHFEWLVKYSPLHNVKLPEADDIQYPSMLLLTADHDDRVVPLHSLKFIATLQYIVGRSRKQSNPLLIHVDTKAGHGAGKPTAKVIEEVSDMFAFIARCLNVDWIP

Sequence of Dipeptidyl peptidase 4 (P27487 whole entry): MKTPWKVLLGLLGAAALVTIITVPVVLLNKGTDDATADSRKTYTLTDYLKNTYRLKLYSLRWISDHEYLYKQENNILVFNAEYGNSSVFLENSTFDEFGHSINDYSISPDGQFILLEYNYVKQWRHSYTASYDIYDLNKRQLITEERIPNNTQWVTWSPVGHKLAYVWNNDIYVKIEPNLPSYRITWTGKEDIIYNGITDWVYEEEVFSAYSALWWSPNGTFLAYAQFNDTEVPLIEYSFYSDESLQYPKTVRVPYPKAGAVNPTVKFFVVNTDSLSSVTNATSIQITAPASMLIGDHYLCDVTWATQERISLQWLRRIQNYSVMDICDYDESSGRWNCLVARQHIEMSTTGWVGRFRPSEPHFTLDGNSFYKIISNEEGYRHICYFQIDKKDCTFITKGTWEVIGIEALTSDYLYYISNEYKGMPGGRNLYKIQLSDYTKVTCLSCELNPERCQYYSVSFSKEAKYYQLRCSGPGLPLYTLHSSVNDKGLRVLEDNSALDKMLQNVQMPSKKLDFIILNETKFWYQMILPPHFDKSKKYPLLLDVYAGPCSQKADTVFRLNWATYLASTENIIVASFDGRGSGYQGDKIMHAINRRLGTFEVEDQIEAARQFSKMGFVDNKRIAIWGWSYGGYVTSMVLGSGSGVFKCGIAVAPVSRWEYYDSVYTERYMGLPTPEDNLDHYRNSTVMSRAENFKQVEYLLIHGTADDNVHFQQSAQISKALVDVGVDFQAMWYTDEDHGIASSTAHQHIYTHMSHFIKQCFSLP
Sequence of Dipeptidyl peptidase 9 (Q86TI2 whole entry): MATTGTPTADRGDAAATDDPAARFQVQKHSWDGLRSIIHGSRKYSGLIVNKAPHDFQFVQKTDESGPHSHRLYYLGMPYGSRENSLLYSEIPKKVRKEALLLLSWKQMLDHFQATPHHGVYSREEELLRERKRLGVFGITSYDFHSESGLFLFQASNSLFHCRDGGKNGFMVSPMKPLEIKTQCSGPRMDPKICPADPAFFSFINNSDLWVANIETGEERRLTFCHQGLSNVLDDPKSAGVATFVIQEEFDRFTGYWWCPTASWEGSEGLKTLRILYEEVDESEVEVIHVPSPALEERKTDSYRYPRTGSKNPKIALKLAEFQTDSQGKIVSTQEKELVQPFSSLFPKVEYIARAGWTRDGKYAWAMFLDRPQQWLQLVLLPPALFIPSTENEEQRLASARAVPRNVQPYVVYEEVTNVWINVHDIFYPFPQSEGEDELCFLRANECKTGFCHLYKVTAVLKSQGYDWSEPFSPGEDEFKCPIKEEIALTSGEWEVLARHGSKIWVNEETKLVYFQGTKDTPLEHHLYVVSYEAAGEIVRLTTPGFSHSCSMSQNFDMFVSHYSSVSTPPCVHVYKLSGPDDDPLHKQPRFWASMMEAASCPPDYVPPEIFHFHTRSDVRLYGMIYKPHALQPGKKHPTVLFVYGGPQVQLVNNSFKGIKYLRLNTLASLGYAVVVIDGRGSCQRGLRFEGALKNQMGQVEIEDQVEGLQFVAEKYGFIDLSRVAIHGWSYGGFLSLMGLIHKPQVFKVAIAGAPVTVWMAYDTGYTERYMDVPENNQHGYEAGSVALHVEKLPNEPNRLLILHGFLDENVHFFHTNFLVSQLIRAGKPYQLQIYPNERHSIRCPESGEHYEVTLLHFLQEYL
Sequence of Dipeptidyl peptidase 8 (Q6V1X1 whole entry): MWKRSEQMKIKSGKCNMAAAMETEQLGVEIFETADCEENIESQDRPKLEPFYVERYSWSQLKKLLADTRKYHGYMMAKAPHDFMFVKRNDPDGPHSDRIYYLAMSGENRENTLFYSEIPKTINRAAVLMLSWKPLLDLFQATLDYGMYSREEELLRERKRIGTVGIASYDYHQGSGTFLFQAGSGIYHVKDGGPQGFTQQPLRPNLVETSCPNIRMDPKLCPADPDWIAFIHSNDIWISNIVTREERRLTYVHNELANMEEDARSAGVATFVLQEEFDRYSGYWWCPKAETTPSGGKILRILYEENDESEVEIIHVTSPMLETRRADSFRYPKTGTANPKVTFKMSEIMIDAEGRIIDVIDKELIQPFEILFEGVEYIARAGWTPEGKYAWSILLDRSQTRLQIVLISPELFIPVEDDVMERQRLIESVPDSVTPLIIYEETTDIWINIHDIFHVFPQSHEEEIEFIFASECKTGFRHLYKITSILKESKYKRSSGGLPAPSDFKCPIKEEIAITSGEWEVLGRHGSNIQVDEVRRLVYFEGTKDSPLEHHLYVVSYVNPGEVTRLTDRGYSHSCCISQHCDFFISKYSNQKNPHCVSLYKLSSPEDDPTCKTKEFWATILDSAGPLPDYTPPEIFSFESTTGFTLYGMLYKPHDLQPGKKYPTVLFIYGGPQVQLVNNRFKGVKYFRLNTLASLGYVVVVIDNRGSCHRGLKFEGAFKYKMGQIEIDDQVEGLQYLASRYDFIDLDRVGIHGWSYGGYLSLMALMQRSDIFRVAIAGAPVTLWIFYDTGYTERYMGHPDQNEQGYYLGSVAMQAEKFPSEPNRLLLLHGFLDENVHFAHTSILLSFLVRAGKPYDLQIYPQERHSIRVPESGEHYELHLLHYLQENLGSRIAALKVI

Row | logD at 2 min [1] | remaining at 1 h, 185 kBq [2] | remaining at 1 h, 185 kBq [3] | Stability [4] | Stability [5] | Stability [6] | Drug uptake [8] | Drug uptake [9] | Drug uptake [10] | Drug uptake [11] | Drug uptake [12] | Drug uptake [13] | Drug uptake [14] | Ratio [15] | Ratio [16] | Ratio [17] | Ratio [18] | Drug uptake [19] | Drug uptake [20] | Drug uptake [21] | Compound | other results
1 | -0.27 | > 70% | > 70% | Stable | Stable | Unstable | Active | Active | Active | Active | < 3 %ID/ml | Not Active | Active | 5.26 | 6.56 | 0.12 | 1.67 | Active | Not Active | Active | N#C[C@@H]1CC(F)(F)CN1C(=O)CNC(=O)c1ccnc2ccc(OCC(O)C(O)C[18F])cc12 (some centres not stated) | Drug uptake [7]: 0.13 % ID/g
2 | 0.18 | > 70% | > 70% | Stable | Stable | Unstable | Active | Active | Active | Active | < 3 %ID/ml | Not Active | Active | 3.6 | 6.58 | 0.16 | 2.37 | Active | Not Active | Active | N#C[C@@H]1CC(F)(F)CN1C(=O)CNC(=O)c1ccnc2ccc(OCC(O)C[18F])cc12 (some centres not stated) | 
3 |  |  |  |  |  |  |  |  |  |  |  |  |  |  |  |  |  |  |  |  | N#C[C@@H]1CC(F)(F)CN1C(=O)CNC(=O)c1ccnc2ccc(OCC(O)CF)cc12 (some centres not stated) | IC50 [22]: 0.00437 µM; IC50 [23]: > 10 µM; IC50 [24]: > 10 µM; IC50 [25]: > 10 µM; IC50 [26]: > 10 µM; IC50 [27]: > 10 µM
